Measurements published in PubChem BioAssay.
The source made the active and inactive calls.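 The calls were made as follows, unless noted: active = viability at or below 10% of carrier control in both of two separate runs; inconclusive = viability at or below 10% in only one of the two runs; inactive = the rest.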

Experiments:
[1] = Her2 expression decrease, cell viability multiplex – SKBR3 breast tumor cells, AlphaScreen, ATP viability, primary screen (AID 461;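 active = Her2 level under about 52% in both replicate screens, with viability over 70% of control, limit read from the data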;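 as to Her2 level: lower value means less Her2 protein in the cells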;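 as to viability: percent of carrier control wells set as 100% viability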); settings: SKBR3 Her2 protein level, 18-24 h, measured here: SKBR3 viability, ATP luminescence, at 10 µM
[2] = target: Receptor tyrosine-protein kinase erbB-2 (Homo sapiens) (UniProt P04626); assay: as above; settings: 18-24 h, at 10 µM, stronger effect = lower value
Receptor tyrosine-protein kinase erbB-2 (Homo sapiens), sequence (P04626 whole entry, looked up): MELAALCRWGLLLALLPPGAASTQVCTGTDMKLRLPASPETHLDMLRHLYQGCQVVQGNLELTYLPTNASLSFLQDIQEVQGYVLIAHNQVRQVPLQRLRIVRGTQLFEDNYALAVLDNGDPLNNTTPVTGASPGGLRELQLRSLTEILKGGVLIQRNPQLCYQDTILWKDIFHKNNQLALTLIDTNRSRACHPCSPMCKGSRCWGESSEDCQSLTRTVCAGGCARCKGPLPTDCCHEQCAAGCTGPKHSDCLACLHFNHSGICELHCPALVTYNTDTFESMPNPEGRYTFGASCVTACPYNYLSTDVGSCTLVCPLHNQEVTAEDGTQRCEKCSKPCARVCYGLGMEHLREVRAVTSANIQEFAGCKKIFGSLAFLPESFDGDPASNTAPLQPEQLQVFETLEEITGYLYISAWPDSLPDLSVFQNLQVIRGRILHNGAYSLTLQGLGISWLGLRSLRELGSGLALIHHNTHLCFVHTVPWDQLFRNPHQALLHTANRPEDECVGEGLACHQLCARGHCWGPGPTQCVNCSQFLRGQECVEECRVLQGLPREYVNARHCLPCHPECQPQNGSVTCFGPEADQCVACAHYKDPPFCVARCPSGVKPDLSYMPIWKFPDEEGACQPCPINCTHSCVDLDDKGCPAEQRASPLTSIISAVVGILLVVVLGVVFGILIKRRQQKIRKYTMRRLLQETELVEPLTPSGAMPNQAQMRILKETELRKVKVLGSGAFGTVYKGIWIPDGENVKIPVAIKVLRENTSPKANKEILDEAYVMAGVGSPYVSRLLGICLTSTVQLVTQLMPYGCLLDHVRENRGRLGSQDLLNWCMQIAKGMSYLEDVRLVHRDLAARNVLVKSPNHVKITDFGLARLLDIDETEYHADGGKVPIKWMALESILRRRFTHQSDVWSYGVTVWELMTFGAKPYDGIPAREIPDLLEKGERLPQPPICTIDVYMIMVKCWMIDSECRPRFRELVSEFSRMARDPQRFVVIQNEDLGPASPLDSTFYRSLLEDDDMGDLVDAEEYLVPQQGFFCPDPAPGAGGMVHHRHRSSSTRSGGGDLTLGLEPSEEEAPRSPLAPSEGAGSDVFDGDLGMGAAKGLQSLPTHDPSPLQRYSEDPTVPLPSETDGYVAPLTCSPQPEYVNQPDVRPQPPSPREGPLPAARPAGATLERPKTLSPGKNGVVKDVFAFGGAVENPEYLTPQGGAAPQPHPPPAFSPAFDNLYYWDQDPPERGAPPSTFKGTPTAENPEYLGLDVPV

[3] = reduced viability of SK-BR-3 breast cancer cells – cell-based, 24 h, human, pilot screen (AID 572); settings: SK-BR-3 viability, CellTiter-Glo luminescence, at 10 µM, stronger effect = lower value;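 also: compound exposure lasted between 18 and 24 h rather than exactly 24 h; 100% = carrier-treated control wells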
[4] = HUVEC growth inhibition – cell-based, human, primary screen (AID 575;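 active = viability at or below 30% in both replicate assays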;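 also: 100% = median of untreated cell wells with 0.1% DMSO on each plate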); settings: HUVEC proliferation, CellTiter-Glo luminescence, 72 h; at 10 µM; stronger effect = lower value
Method in brief: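 Test system: primary human umbilical vein endothelial cells. Quantity: 1250 cells/well. Compound: single 10 µM dose, 0.1% DMSO, from 5x medium stock. Timing: 72 h treatment at 37 °C. Detection: ATP-based CellTiter-Glo luminescent read. Benchmarks: vehicle and MePR control wells. Format: 384-well plates coated with collagen.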

[5] = H69AR cell proliferation blockers – human, duplicate replicates, primary screen (AID 580;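 active = viability at or under a set limit in both replicates, limit being median viability minus 3 SD, cut at about 48% in these data, passing the limit was not always enough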;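 also: 100% = mean luminescence of untreated wells and 0% = no signal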); settings: H69AR lung tumor cells viability, ATP luminescence, 72 h; at 10 µM; stronger effect = lower value
[6] = MRP1 drug-resistance reversers in H69AR cells – cell-based, doxorubicin co-treatment, pilot screen (AID 601;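 active = viability loss from added drug above about 55%, and viability with drug at most 40%, in both replicates, limit read from the data, passing the limit was not always enough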); settings: CellTiter-Glo, 72 h, at 10 µM; for differential viability (reversal): stronger effect = higher value
[7] = yeast transport mutant growth inhibition pilot in 384-well plates, post-Golgi transport modulator project (AID 636; in the data active = inhibition above about 31%); settings: absorbance 615 nm, about 18 h, stronger effect = higher value
[8] = growth suppression of yeast trafficking mutant, preliminary HTS, modulators of trafficking downstream of Golgi apparatus project, 1536-format plate, OD 615 nm (AID 637; in the data active = inhibition above about 30%); settings: yeast transport mutant growth, absorbance 615 nm, 18 h; stronger effect = higher value
[9] = H69AR cells + 2 uM doxorubicin, measured here: viability with 2 uM doxorubicin, stronger effect = lower value
[10] = H69AR cells, compound alone cytotoxicity

| SMILES | viability [1] | Her2 level [2] | viability [3] | viability [4] | viability [5] | differential viability (reversal) ([6]; H69AR cells + 2 uM doxorubicin) | viability [6, 9] | viability [6, 10] | inhibition [7] | inhibition [8] |
| --- | --- | --- | --- | --- | --- | --- | --- | --- | --- | --- |
| O=C(CCCn1c(=S)[nH]c2ccccc2c1=O)N1CCCCC1 | 86% | 108% (inactive) | 86% (inactive) | 87.1% (inactive) | 96.8% (inactive) | 6.58% (inactive) | 90.2% | 96.8% | -2.63% (inactive) | -8.1% (inactive) |
| Cc1nc2ccccn2c1C(=O)NCCCN1CCOCC1 | 91.5% | 94.5% (inactive) | 91.5% (inactive) | 109% (inactive) | 102% (inactive) | 5.8% (inactive) | 96.4% | 102% | -0.27% (inactive) | 4.59% (inactive) |
| CCOc1cc(C)c(Cl)cc1S(=O)(=O)N(C)C | 106% | 90.5% (inactive) | 106% (inactive) | 103% (inactive) | 95.4% (inactive) | 8.76% (inactive) | 86.6% | 95.4% | -3.03% (inactive) | -2.1% (inactive) |
| O=S(=O)(Nc1cccc2ncccc12)c1cccs1 | 256% | 13% (active) | 256% (inactive) | 23.9% (active) | 1.71% (active) | 0.345% (inactive) | 1.37% | 1.71% | 0.92% (inactive) | 6.19% (inactive) |
| CCN(CC)S(=O)(=O)c1ccc2c(c1)nc(SCC(=O)NC1CC1)n2-c1ccccc1OC | 92.5% | 86.5% (inactive) | 92.5% (inactive) | 67.8% (inactive) | 91.3% (inactive) | 14.2% (inactive) | 77.1% | 91.3% | -5.81% (inactive) | 3.65% (inactive) |
| COc1ccc(-c2cc3nc(C)c(CCC(=O)NCc4ccco4)c(C)n3n2)c(OC)c1 | 103% | 91% (inactive) | 103% (inactive) | 92.1% (inactive) | 85.8% (inactive) | -2.58% (inactive) | 88.4% | 85.8% | 0.53% (inactive) | 6.91% (inactive) |
| Nc1c(Sc2ccccc2)c(=O)[nH]c(=O)n1Cc1ccccc1 | 90.5% | 104% (inactive) | 90.5% (inactive) | 109% (inactive) | 102% (inactive) | 8.38% (inactive) | 93.2% | 102% | -5.14% (inactive) | -6% (inactive) |
| COc1cc2c(cc1NC(=O)CN1CCN(S(=O)(=O)c3ccc(F)cc3)CC1)oc1ccccc12 | 93.5% | 105% (inactive) | 93.5% (inactive) | 66.4% (inactive) | 95.7% (inactive) | 1.29% (inactive) | 94.4% | 95.7% | -2.37% (inactive) | 3.33% (inactive) |
| CCC(OC(=O)c1cccs1)C(=O)NCc1ccco1 (stereo not given) | 103% | 93% (inactive) | 103% (inactive) | 98.6% (inactive) | 91.4% (inactive) | 9.38% (inactive) | 82% | 91.4% | -2.86% (inactive) | 1.97% (inactive) |
| COCCSc1nnc(NC(=O)Cc2ccccc2OC)s1 | 106% | 76% (inactive) | 106% (inactive) | 91% (inactive) | 98.9% (inactive) | 7.86% (inactive) | 91% | 98.9% | -5.39% (inactive) | -1.67% (inactive) |
| CC1(C)CC(=O)C(C#N)=C(NCCCO)C1 | 99.5% | 98.5% (inactive) | 99.5% (inactive) | 91.5% (inactive) | 100% (inactive) | -2.31% (inactive) | 103% | 100% | -1.2% (inactive) | 0.97% (inactive) |
| O=C(CCCCCN1C(=O)CCC1=O)NCc1ccccc1 | 103% | 73% (inactive) | 103% (inactive) | 100% (inactive) | 98.2% (inactive) | 13.5% (inactive) | 84.7% | 98.2% | -7.97% (inactive) | 4.13% (inactive) |
| Cc1cccc(C)c1NC(=O)CS(=O)CC(=O)NC1CCCc2ccccc21 (stereo not given) | 96.5% | 82.5% (inactive) | 96.5% (inactive) | 103% (inactive) | 88.7% (inactive) | -3.62% (inactive) | 92.3% | 88.7% | -6.8% (inactive) | -4.59% (inactive) |
| CN1CCCC(OC(=O)COc2ccc(Br)cc2)C1 (stereo not given) | 93.5% | 108% (inactive) | 93.5% (inactive) | 91.4% (inactive) | 89.7% (inactive) | -2.85% (inactive) | 92.5% | 89.7% | -0.8% (inactive) | -1.48% (inactive) |
| CCCCN(CC)CCCNC(=O)CS(=O)(=O)Cc1nc(-c2cccc(OC)c2)oc1C | 92% | 112% (inactive) | 92% (inactive) | 80.1% (inactive) | 97.2% (inactive) | 10.4% (inactive) | 86.7% | 97.2% | 0.66% (inactive) | -11.3% (inactive) |
| CCOC(=O)CC1(CC(=O)OCC)NC(=O)c2c(C)sc(C(=O)OCC)c2N1 | 92% | 93% (inactive) | 92% (inactive) | 71.4% (inactive) | 101% (inactive) | 5.26% (inactive) | 95.3% | 101% | -1.05% (inactive) | 6.39% (inactive) |
